Measured values as given in PubChem BioAssay AID775 (SRMLSC, 2007).
Screen size: about 130,000 compounds; about 900 (0.69%) were called active. What follows is part of a selection rich in actives, with near analogues and random picks from the rest. A number with no mark means an inactive call.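 Rule for the calls: active = inhibition above a set limit, placed 3 SD over the median of all compounds (cut at about 26% in these data); inactive = the rest.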

Assay: rescue of nicotinamide-shortened yeast lifespan – S. cerevisiae, OD615, primary screen (AID 775);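 note: 0% = nicotinamide-treated wells and 100% = cells grown without nicotinamide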
Conditions: S. cerevisiae growth with nicotinamide, at 10 µM, active compounds read high, deaD strain in restrictive glucose medium
Method in brief: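 Material: Modified budding yeast, DeaD strain | Medium: Restrictive glucose medium | Probe or stimulus: 1.5 mM nicotinamide | Dosing: Single dose 10 µM compound, 0.25% DMSO | Times: 48 h at 30 °C | Technique: OD615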
`COc1cccc(NC(=O)Cc2ccc(C)cc2)c1` gave an inhibition of the nicotinamide effect of -12.4%. `O=C(COC(=O)/C=C/c1nc2ccccc2s1)Nc1ccccc1Oc1ccccc1` gave an inhibition of the nicotinamide effect of -1.04%. Work on `CC1(C)CC(=O)C(N=Nc2ccc(S(=O)(=O)N3CCCCCC3)cc2)=C(O)C1` yielded an inhibition of the nicotinamide effect of -0.81%. For `CCCCSc1[nH]c(=O)c(C(=O)OCC)cc1C#N`, the inhibition of the nicotinamide effect was 35.7% (active). With `O=S(=O)(ON(c1ccccc1)S(=O)(=O)c1ccccc1)c1ccccc1` the inhibition of the nicotinamide effect was 43.7% (active). With `O=C(Nc1ccc2ccccc2c1)/C(=C/c1cccc(Br)c1)NC(=O)c1ccco1` the inhibition of the nicotinamide effect was -1.18%. `Cc1cccc(N=C2NN=C(c3c[nH]c4ccccc34)CS2)c1` gave an inhibition of the nicotinamide effect of 5.95%. For `O=C(CSc1ccccn1)Nc1nc2c(ccc3ccccc32)s1`, the inhibition of the nicotinamide effect was -4.27%. With `Cc1ccc(C(=O)OC2=CC(=O)CC(C)(C)C2)cc1` the inhibition of the nicotinamide effect was 72.5% (active). With `O=C(OCc1ccc(Br)cc1)c1cccc(-c2nnc(-c3ccccc3)o2)c1` the inhibition of the nicotinamide effect was 10.4%. Compound `Cc1cccc(NC(=O)/C=C/c2ccc3c(c2)OCO3)n1` has an inhibition of the nicotinamide effect of -5.25%. `COc1cc(C(=O)Nc2cc(C(F)(F)F)ccc2N2CCOCC2)ccc1O` gave an inhibition of the nicotinamide effect of -3.94%. In the case of `CC(C)(C)c1ccc(/C=C/C(=O)Nc2ncccn2)cc1`, the inhibition of the nicotinamide effect is reported as -2%. `COc1ccc(NC(=O)COC(=O)c2ccc(NS(=O)(=O)/C=C/c3ccccc3)cc2)cc1` gave an inhibition of the nicotinamide effect of 3.99%. `CCCN1Cc2cccc(C(=O)Nc3ccc(S(=O)(=O)N4CCCCCC4)cc3)c2C1=O` showed an inhibition of the nicotinamide effect of -3.05%. Work on `O=C(CCCN1C(=O)/C(=C/c2ccco2)SC1=S)Nc1ccccc1` yielded an inhibition of the nicotinamide effect of 4.28%. With `Cc1cc(C(=O)NNC(=S)Nc2ccccc2C)cs1` the inhibition of the nicotinamide effect was 4.51%. In the case of `Cc1cc(C(=O)COc2ccccc2[N+](=O)[O-])c(C)n1-c1cccc(S(=O)(=O)N2CCOCC2)c1`, the inhibition of the nicotinamide effect is reported as 1.02%. `O=C(CN1C2=NCCN2c2ccccc21)c1cccs1` gave an inhibition of the nicotinamide effect of 0.42%. `CCN(CC)c1ccc([N+](=O)[O-])cc1C(=O)O` showed an inhibition of the nicotinamide effect of 4.32%. For `Cc1ccc2sc(NNC(=O)c3ccc4c(c3)OCCO4)nc2c1C`, the inhibition of the nicotinamide effect was 0%.
